# From PubChem BioAssay
# TAAR1 ag – agonists of human TAAR1; Q96RJ0; CHO RD-HGA16 TAAR1, Fluo-8 calcium fluorescence; vehicle wells 0%, saturating PEA agonist 100%; activation, % at 3 µM; 0.99% of 360,000 active;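 active = activation above the mean activation of all test compounds in the run plus 3 SD, cut at about 38% in these data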
# Target sequence (Q96RJ0 whole entry, looked up): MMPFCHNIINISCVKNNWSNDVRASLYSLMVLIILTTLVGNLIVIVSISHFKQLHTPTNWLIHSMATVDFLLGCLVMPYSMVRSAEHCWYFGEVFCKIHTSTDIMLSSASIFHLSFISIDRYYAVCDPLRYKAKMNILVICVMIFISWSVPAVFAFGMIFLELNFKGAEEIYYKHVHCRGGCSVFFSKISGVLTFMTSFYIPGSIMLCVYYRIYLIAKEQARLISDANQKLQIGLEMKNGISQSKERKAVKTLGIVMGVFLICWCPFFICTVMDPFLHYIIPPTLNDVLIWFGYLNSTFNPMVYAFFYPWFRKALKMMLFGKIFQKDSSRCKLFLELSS
#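 System: CHO-derived RD-HGA16 cells with stable Gα16 and human TAAR1 / Times: 17-24 h plating, Fluo-8 75 min 37 °C, 30 min RT / Technique: calcium-sensitive Fluo-8 signal, excitation 470-495, emission 515-575 nm / Measure: % activation relative to PEA EC100 response / Benchmarks: DMSO and PEA EC100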
# OX1R antag-1 – antagonists of human orexin 1 receptor (OX1R); O43613; OX1R-expressing cells, FRET antagonist read-out; inhibition, % at 6.6 µM; 1.8% of 330,000 active; in the data active = inhibition mostly above about 38%, no sharp cut-off; inactive = mostly below about 40%;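 also: 0% = agonist challenge alone and 100% = reference antagonist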
# CHO parental Ca – counter-screen for OX1R antagonists: effect in parental CHO cells | parental CHO-K1, ATP-induced calcium, Fluo-8 fluorescence | inhibition, % at 5.6 µM | 0.63% of 330,000 active;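 active = inhibition above that plate's mean sample inhibition plus 3 SD, cut at about 26% in these data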;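 also: 0% = ATP-challenged DMSO wells and 100% = DMSO wells without ATP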
#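 Measured by: calcium-sensitive Fluo-8 fluorescence / Test system: CHO parental line / Controls: ATP-challenged DMSO wells low, unchallenged DMSO wells high / Measure: % inhibition / Compound: single nominal dose of 5.6 µM per compound / Replicates: single well per compound, no replicates / Reagent: ATP as calcium-mobilizing challenge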
# TAAR1 antagonist – human TAAR1 antagonism | Q96RJ0 | CHO RD-HGA16 TAAR1, Fluo-8 calcium fluorescence, antagonist | inhibition, % at 3 µM | 1.5% of 360,000 active | AID 624466;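 active = inhibition above a per-plate cutoff, the mean inhibition of test compounds on that plate plus 3 SD, cut at about 49% in these data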;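 also: 0% = DMSO plus EC80 beta-PEA response and 100% = DMSO alone without agonist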
#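 test system = CHO RD-HGA16 cells bearing hTAAR1 | replication = singlicate | controls = DMSO-only wells and EC80 β-PEA-stimulated wells | reagent = EC80 β-phenethylamine stimulus | read-out basis = percent inhibition of PEA-evoked calcium signal, max/basal emission ratio | schedule = seeding 17-24 h prior, 75-min 37 °C, 30-min RT dye loading | signal = kinetic Fluo-8 calcium fluorescence measurement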
# OX1R antag-2 – human HCRTR1 antagonism; O43613; CHO/OX1R cells, Fluo-8 calcium fluorescence, orexin A; inhibition, % at 5 µM; 0.43% of 330,000 active;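 active = inhibition above its plate's threshold, mean inhibition of all tested compounds on the plate plus 3 SD, cut at about 37% in these data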;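 also: 0% = orexin A challenge wells and 100% = SB-334867-A antagonist wells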
# TAAR1 ag conf – confirmation of human TAAR1 agonists | activation, % at 3 µM | AID 651783 | CHO RD-HGA16 TAAR1, Fluo-8 calcium fluorescence; scaled: DMSO 0%, maximal phenethylamine 100% | 82% of 2,400 active | shares compounds with TAAR1 ag;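 active = activation above a cutoff set at the run's mean compound activation plus 3 SD, cut at about 39% in these data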
# Ga16 ag counter – nonselective agonism, TAAR1 counter-screen; 50% of 2,400 active; CHO-Ga16 parental, Fluo-8 calcium fluorescence; normalized to maximal ATP response, DMSO zero; activation, % at 3 µM; AID 651787; shares compounds with TAAR1 ag;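 active = activation above the run cutoff, the mean activation over all tested wells plus 3 SD, cut at about 12% in these data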;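 also: 0% = DMSO wells and 100% = maximal ATP response on the peak over basal ratio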
# TAAR1 desensitize – human TAAR1 agonist that also desensitizes the receptor | shares compounds with TAAR1 ag | inhibition, % at 3 µM | 46% of 2,400 active | CHO RD-HGA16 hTAAR1, Fluo-8 calcium, beta-PEA response inhibition;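 active = inhibition above the run cutoff, the mean inhibition of all test compounds plus 3 SD, cut at about 49% in these data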;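 also: beta-PEA stimulus applied at its EC80; loss of beta-PEA calcium signal after compound pretreatment read as receptor desensitization; 0% = DMSO with beta-PEA at EC80 and 100% = DMSO alone without agonist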
# Ga16 nonsel ant – nonselective Ga16 antagonist in TAAR1 agonist counter-screen. CHO-Ga16 ATP-induced calcium, Fluo-8 fluorescence. 39% of 2,400 active. AID 651952. inhibition, % at 3 µM. shares compounds with TAAR1 ag;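 active = inhibition above the plate's mean compound inhibition plus 3 SD, computed per plate, cut at about 22% in these data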;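 also: 0% = EC80 ATP with DMSO and 100% = DMSO wells without ATP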
# Numbers without * were called inactive; nt = not tested or not shown. This is a sample that favours compounds with a hit; in the whole collection about 4% have one here.
SMILES,TAAR1 ag,OX1R antag-1,CHO parental Ca,TAAR1 antagonist,OX1R antag-2,TAAR1 ag conf,Ga16 ag counter,TAAR1 desensitize,Ga16 nonsel ant
Cc1ccc(NC(=O)C2(C)CCN2C(=O)c2ccccc2CCc2ccccc2)cc1C (stereo not given),-1,nt,nt,-17,nt,nt,nt,nt,nt
CCC1(O)C(=O)OCc2c1cc1n(c2=O)Cc2cc3cc(O)ccc3nc2-1 (stereo not given),1,nt,nt,-8,nt,nt,nt,nt,nt
O=C(N[C@H](Cc1ccccc1)C(=O)N1CCN(Cc2ccccn2)CC1)[C@H]1O[C@@H](n2ccc(=O)[nH]c2=O)[C@H](O)[C@@H]1O,1,nt,nt,-6,nt,nt,nt,nt,nt
O=C(Nc1ccc2c(c1)OCO2)c1noc2c1CCCC2,0,25,1,-29,-6,nt,nt,nt,nt
O=C(C(=O)N1CCC(CNS(=O)(=O)Cc2ccccc2)CC1)c1cccs1,1,nt,nt,-10,nt,nt,nt,nt,nt
COc1ccc(CC(N)c2csc(Nc3cc(Oc4ccccc4)ncn3)n2)cc1 (stereo not given),56*,nt,nt,35,nt,58*,32*,52*,42*
CCOc1ccc(NS(=O)(=O)c2ccc(C(=O)N3CC(C)OC(C)C3)cc2)cc1 (stereo not given),130*,0,42*,79*,73*,119*,91*,79*,40*
CCCCCCCCN1C(=O)[C@@H](CC(=O)NCCCCc2ccccc2)C[C@@]2(C(=O)OC)C1=C[C@H](C(C)(C)C)O[C@@H]2C,10,nt,nt,-18,nt,nt,nt,nt,nt
COc1ccccc1CNC(=O)C/C(C)=N/NC(=O)Cc1ccc(Cl)cc1,1,9,-5,-17,-21,nt,nt,nt,nt
Cc1cccc(NC(=O)c2nc[nH]c2C(=O)Nc2ccccc2F)c1,3,nt,nt,0,nt,nt,nt,nt,nt
O=C(Cc1ccccc1)NC(=S)Nc1cc(C(F)(F)F)ccc1Cl,53*,-23,-9,49*,-11,49*,20*,39,19
CCCCc1c(-c2ccccc2OC)ncn1CCc1ccc(OC)cc1,14,nt,nt,36,nt,nt,nt,nt,nt
N#Cc1cc(C(=O)c2cc(F)ccc2O)cn(-c2nccs2)c1=O,105*,0,37*,68*,28,91*,112*,67*,74*
CCOC(=O)[C@]12CCC=C1N(Cc1ccc3c(c1)OCO3)C(=O)[C@H](CC(=O)NCCc1ccccc1OC)C2,60*,nt,nt,38,nt,91*,3,76*,-2
CC(C)N(C[C@@H]1CSCCS(=O)(=O)N1)C1CCCCC1,0,nt,nt,2,nt,nt,nt,nt,nt
O=C(/C=C/c1ccccc1)Nc1cccc(C(=O)N2CCCC2)c1,2,nt,nt,-39,nt,nt,nt,nt,nt
O=C1NC(Cc2ccccc2)c2nc3cc(F)ccc3c(=O)n2-c2cc(Cl)ccc21 (stereo not given),72*,2,-32,24,-8,50*,17*,14,12
CCCCn1c(Nc2ccccc2)nc2ccccc21,45*,3,-13,6,-22,3,0,5,7
C=CCC[C@H](Cc1ccc(F)cc1)C(=O)OC[C@@H](Cc1c[nH]c2ccccc12)NC(=O)[C@@H](CC=C)CC(=O)N[C@H](CO)Cc1ccccc1,11,11,-17,21,3,nt,nt,nt,nt
c1ccc(CCNCCCOc2cccc3ccccc23)cc1,57*,9,-4,43,-20,95*,26*,87*,34*
Cc1oc(-c2ccccc2)nc1CS(=O)CC(=O)N1CCc2ccccc2C1 (stereo not given),56*,10,-33,-15,-41,91*,0,44,2
CC(NC(=O)CSc1nc2ccc(N)cc2s1)c1ccccc1 (stereo not given),3,7,-13,-19,-9,nt,nt,nt,nt
Cn1cccc1/C=N/n1c(-c2ccc(Cl)cc2Cl)n[nH]c1=S,62*,30,-10,29,20,53*,26*,26,24*
